# The source made the active and inactive calls.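 How the source made its calls, unless noted: active means viability at or under a set limit in both replicates, limit being median viability minus 3 SD (cut at about 48% in these data, passing the limit was not always enough); inconclusive means at or under the limit in just one replicate; inactive means at or above the limit in both replicates.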
# Assays:
# [1] = SK-BR-3 cell growth inhibitors, pilot screen, 24 h, human (AID 572;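 active means viability at or below 10% of carrier control in both of two separate runs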;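 further: compound exposure lasted between 18 and 24 h rather than exactly 24 h; 100% = carrier-treated control wells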); conditions: SK-BR-3 viability, CellTiter-Glo luminescence, at 10 µM, stronger effect = lower value
# [2] = HUVEC growth inhibition – cell-based, human, primary screen (AID 575;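 active means viability at or below 30% in both replicate assays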;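 further: 100% = median of untreated cell wells with 0.1% DMSO on each plate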); conditions: HUVEC proliferation, CellTiter-Glo luminescence, 72 h; at 10 µM; stronger effect = lower value
# Summary of the method: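 material = primary HUVEC, no more than 12 passages | input = 1250 cells per well | controls = vehicle and MePR control wells | measured by = CTG luminescence | times = 72 h compound incubation | format = collagen-coated 384-well format | read-out = % viability vs DMSO wells | doses = single 10 µM dose, 0.1% DMSO, from 5x medium stock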
# [3] = growth inhibitors of H69AR lung tumor, primary screen, human, duplicate replicates (AID 580); conditions: H69AR lung tumor cells viability, ATP luminescence, 72 h; at 10 µM; stronger effect = lower value;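 further: 100% = mean luminescence of untreated wells and 0% = no signal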
# [4] = reversal of MRP1-mediated doxorubicin resistance, pilot screen, H69AR cells, doxorubicin co-treatment (AID 601;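 active means viability loss from added drug above about 55%, and viability with drug at most 40%, in both replicates, limit read from the data, passing the limit was not always enough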); conditions: CellTiter-Glo, 72 h, at 10 µM; for differential viability (reversal): stronger effect = higher value
# [5] = 384-well plate pilot, post-Golgi transport modulator project, inhibition of yeast transport mutant growth (AID 636; in the data active means inhibition above about 31%); conditions: absorbance 615 nm, about 18 h, stronger effect = higher value
# [6] = growth suppression of yeast trafficking mutant, preliminary HTS, modulators of trafficking downstream of Golgi apparatus project, 1536-format plate, OD 615 nm (AID 637; in the data active means inhibition above about 30%); conditions: yeast transport mutant growth, absorbance 615 nm, 18 h; stronger effect = higher value
# [7] = H69AR cells + 2 uM doxorubicin, measured here: viability with 2 uM doxorubicin, stronger effect = lower value
# [8] = H69AR cells, compound alone cytotoxicity
SMILES,viability [1],viability [2],viability [3],differential viability (reversal) ([4]; H69AR cells + 2 uM doxorubicin),"viability [4, 7] [%]","viability [4, 8] [%]",inhibition [5],inhibition [6]
CC1CCN(CCCNC(=O)c2coc3nc4ccccc4nc23)CC1,148% (inactive),90.6% (inactive),92.9% (inactive),-6.4% (inactive),99.3,92.9,-2.73% (inactive),-2.13% (inactive)
CCCC(=O)Nc1cc(-c2nnc(OC)c3ccccc23)ccc1N1CCOCC1,109% (inactive),84.6% (inactive),94.5% (inactive),-7.97% (inactive),102,94.5,0.96% (inactive),3.71% (inactive)
NS(=O)(=O)c1ccc(NC(=O)CSc2nnc(Cc3cccs3)n2-c2ccccc2)cc1,57% (inactive),93.6% (inactive),93.3% (inactive),4.08% (inactive),89.2,93.3,-7.53% (inactive),2.18% (inactive)
CCOC(=O)C1CCCN(C(=O)Cc2ccc(OC)c(OC)c2)C1 (centres undefined),81% (inactive),99.5% (inactive),94.5% (inactive),2.69% (inactive),91.8,94.5,-6.85% (inactive),1.09% (inactive)
c1coc(CN(Cc2cccs2)Cc2nnnn2C2CCCCC2)c1,74% (inactive),83.2% (inactive),75.7% (inactive),-4.73% (inactive),80.4,75.7,-3.84% (inactive),0% (inactive)
CC(C)NCC(O)COc1cccc2[nH]ccc12 (centres undefined),111% (inactive),78.3% (inactive),99.2% (inactive),-1.55% (inactive),101,99.2,-3.25% (inactive),-3.17% (inactive)
c1cc2c(cc1Nc1nc(-c3ccc4c(c3)OCO4)cs1)OCCO2,97% (inactive),72.6% (inactive),90.5% (inactive),-8.93% (inactive),99.4,90.5,-4.19% (inactive),-10% (inactive)
CC(C)c1nc(NCC2CCCO2)c(C#N)c2c1COC(C)(C)C2 (centres undefined),95% (inactive),74.9% (inactive),89.1% (inactive),4.7% (inactive),84.4,89.1,-9.86% (inactive),13.9% (inactive)
CCCCSc1nnc([C@H](C)NC(=O)OC(C)(C)C)o1,97% (inactive),102% (inactive),90.3% (inactive),-10.7% (inactive),101,90.3,0.14% (inactive),22.6% (inactive)
Cc1ccc(CNc2cc(-c3nn4c(C)nnc4s3)ccc2C)s1,88% (inactive),45.1% (inactive),58.8% (inactive),18.3% (inactive),40.5,58.8,-2.6% (inactive),12.3% (inactive)
CNC(=O)OC(C)CNS(=O)(=O)c1ccc(C)cc1 (centres undefined),60% (inactive),106% (inactive),97% (inactive),6.22% (inactive),90.8,97,-7.4% (inactive),0.55% (inactive)
O=C(Nc1ccc2c(c1)nc1n2CCN(Cc2ccccc2)C1)c1cccs1,76.5% (inactive),88.7% (inactive),80.2% (inactive),-12.4% (inactive),92.6,80.2,-5.89% (inactive),6.19% (inactive)
COc1cc2c(=O)nc3n(c2cc1OC)C(c1ccccc1)N=C(N)N3 (centres undefined),69% (inactive),109% (inactive),97.1% (inactive),-2.35% (inactive),99.4,97.1,-2.84% (inactive),20.2% (inactive)
CCCCn1nnnc1NCc1cccs1,98% (inactive),97% (inactive),99.2% (inactive),14.4% (inactive),84.8,99.2,-6.49% (inactive),-0.33% (inactive)
CCCS(=O)(=O)N1CCCC(C(=O)NC2CCCC(C)C2C)C1 (centres undefined),101% (inactive),113% (inactive),94.8% (inactive),8.93% (inactive),85.8,94.8,-2.73% (inactive),-3.28% (inactive)
Cc1cccc(NC(=O)C2CCCN2C(=O)OCC(C)C)c1C (centres undefined),96% (inactive),108% (inactive),92% (inactive),8.52% (inactive),83.5,92,-4.86% (inactive),-3.82% (inactive)
COc1ccc(C(=O)NCCc2nnc(SCc3nc4ccccc4c(=O)[nH]3)n2C)cc1,101% (inactive),67.3% (inactive),83.4% (inactive),9.63% (inactive),73.8,83.4,-5.89% (inactive),2.42% (inactive)
O=C(NCN1CCCCC1)c1cccnc1,134% (inactive),102% (inactive),106% (inactive),-0.935% (inactive),107,106,-3.9% (inactive),6.07% (inactive)
COc1ccccc1OCCCn1c(=O)oc2ccccc21,154% (inactive),90.1% (inactive),98.2% (inactive),11.9% (inactive),86.3,98.2,-1.56% (inactive),2.79% (inactive)
Cc1ccccc1Cc1c(C)nc2c(C(=O)N3CCN(Cc4ccc5c(c4)OCO5)CC3)cnn2c1C,103% (inactive),59.6% (inactive),79% (inactive),6.94% (inactive),72.1,79,-1.04% (inactive),1.48% (inactive)
COC(=O)c1ccc2c(=O)n(NC(C)=O)c(=S)[nH]c2c1,93% (inactive),109% (inactive),93.7% (inactive),10.7% (inactive),83,93.7,-6.67% (inactive),3.09% (inactive)
Cc1cc(C)cc(-n2nnc(C(=O)NCc3ccc4c(c3)OCO4)c2N)c1,106% (inactive),88.5% (inactive),97.7% (inactive),-6.51% (inactive),104,97.7,-5.19% (inactive),0% (inactive)
C=CCn1c(SCC(=O)Nc2ccc3c(c2)OCO3)nc2ccccc2c1=O,73% (inactive),83.9% (inactive),84.2% (inactive),2.04% (inactive),82.1,84.2,-3.84% (inactive),-1.27% (inactive)
CCOc1cc2[nH]c(=O)n(CCCCC(=O)NCc3ccco3)c(=O)c2cc1OCC,88% (inactive),90.7% (inactive),82.5% (inactive),-12.7% (inactive),95.3,82.5,-2.34% (inactive),1.97% (inactive)

SMILES,viability [1],viability [2],viability [3],differential viability (reversal) ([4]; H69AR cells + 2 uM doxorubicin),"viability [4, 7] [%]","viability [4, 8] [%]",inhibition [5],inhibition [6]
Cc1cc(=O)c2n(Cc3ccccc3Cl)nc[n+]2[nH]1,115% (inactive),100% (inactive),97.1% (inactive),8.77% (inactive),88.3,97.1,-4.4% (inactive),0% (inactive)
COc1cccc(NC(=O)N2CCC(N3CCCCC3)CC2)c1,92% (inactive),88.2% (inactive),94.5% (inactive),-2.56% (inactive),97.1,94.5,-4.29% (inactive),-0.49% (inactive)
Cc1cc(NC(=O)CSc2nc(C3CC3)nc3sc4c(c23)CCC(C)C4)no1 (centres undefined),90% (inactive),108% (inactive),102% (inactive),15.6% (inactive),86.4,102,-5.2% (inactive),-0.18% (inactive)
CCc1nc(SCc2cc(Cl)ccc2OC)n[nH]1,99% (inactive),94.2% (inactive),94.7% (inactive),-11.5% (inactive),106,94.7,-0.68% (inactive),-6.55% (inactive)
C[C@]12CCC(=O)C=C1CC[C@@H]1[C@@H]2[C@@H](O)C[C@@]2(C)[C@H]1CC[C@]2(O)C(=O)CO,103% (inactive),96.2% (inactive),105% (inactive),5.76% (inactive),98.9,105,-1.43% (inactive),-3.83% (inactive)
CC(C)N(C(=O)N1CCC(c2nc(-c3ccncc3)no2)CC1)C(C)C,79% (inactive),105% (inactive),102% (inactive),-3.66% (inactive),106,102,-4.86% (inactive),-5.64% (inactive)
COc1ccc(Cl)cc1NC(=O)CCN1CCN(c2ccccc2C)CC1,70% (inactive),110% (inactive),97.1% (inactive),5.5% (inactive),91.6,97.1,-8.11% (inactive),-0.36% (inactive)
CCN(CC(=O)NC1CCS(=O)(=O)C1)C(=O)C(c1ccccc1)c1ccccc1 (centres undefined),119% (inactive),102% (inactive),102% (inactive),14.2% (inactive),88.2,102,-5.14% (inactive),-2.91% (inactive)
CC1=C(C(=O)Nc2ccccc2C)C2(CCCC2)C(C(N)=O)C(=O)N1 (centres undefined),114% (inactive),81.7% (inactive),90% (inactive),1.6% (inactive),88.4,90,0.96% (inactive),0% (inactive)
O=C(NCCCN1CCCC1=O)c1ccc2c(=O)n(Cc3ccco3)c(=S)[nH]c2c1,97% (inactive),105% (inactive),99.6% (inactive),7.89% (inactive),91.7,99.6,1.95% (inactive),10.5% (inactive)
CCN1C(=O)C(C(=O)Nc2ccc(OC)cc2)C2CC1(C)Oc1ccccc12 (centres undefined),80% (inactive),110% (inactive),86.4% (inactive),-10% (inactive),96.4,86.4,-8.51% (inactive),-1.64% (inactive)
CN1CCN(C(=O)NC2CCCN2S(=O)(=O)c2ccc(Cl)cc2)CC1 (centres undefined),100% (inactive),96.4% (inactive),88.9% (inactive),-0.73% (inactive),89.6,88.9,-1.1% (inactive),-4.68% (inactive)
Cc1cc(S(=O)(=O)N2CCN(c3ccccc3C)CC2)ccc1F,89% (inactive),90.1% (inactive),79.5% (inactive),-0.315% (inactive),79.8,79.5,-0.78% (inactive),4.59% (inactive)
COC(=O)c1ccc(COC(=O)c2c(C)nn(Cc3ccccc3Cl)c2Cl)o1,69% (inactive),94.6% (inactive),86.2% (inactive),4.08% (inactive),82.1,86.2,-4.38% (inactive),3.82% (inactive)
CCOc1ccccc1-c1nc(-c2ccc(C)nc2OC)no1,123% (inactive),95.9% (inactive),81.9% (inactive),-0.315% (inactive),82.2,81.9,-0.78% (inactive),5.74% (inactive)
Cc1ccc(-c2nn[nH]n2)cc1,109% (inactive),112% (inactive),107% (inactive),-4.72% (inactive),111,107,-4.79% (inactive),2.18% (inactive)
CCOc1ccc(-c2c(C#N)c(N)nc3c2c(=O)n(C)c(=O)n3C)cc1OC,114% (inactive),86% (inactive),94.7% (inactive),2.56% (inactive),92.1,94.7,-6.44% (inactive),6.77% (inactive)
O=C(CCN1C(=O)c2ccccc2C1=O)N1CCN(C(=O)c2ccccc2)CC1,106% (inactive),108% (inactive),101% (inactive),8.3% (inactive),92.3,101,-3.25% (inactive),4.59% (inactive)
COc1ccc(-c2ccc(-c3nnn(CC(C)=O)n3)cc2)cc1,118% (inactive),105% (inactive),76.9% (inactive),3.31% (inactive),73.6,76.9,-4.16% (inactive),-9.02% (inactive)
Cc1ccc2c(C(=O)CN3CCSCC3)c(C)[nH]c2c1,120% (inactive),91.8% (inactive),74.2% (inactive),-0.745% (inactive),75,74.2,-3.07% (inactive),-3.82% (inactive)
CC(C(=O)O)c1ccc(-c2ccccc2)c(F)c1 (centres undefined),94% (inactive),81.7% (inactive),90.2% (inactive),-1.62% (inactive),91.8,90.2,-1.82% (inactive),-1.5% (inactive)
Cc1nc2ccc(C(=O)O)cc2c2c1CC(C)S2 (centres undefined),93% (inactive),96.8% (inactive),90.8% (inactive),-2.25% (inactive),93.1,90.8,-4.93% (inactive),0.55% (inactive)
O=S(=O)(NCc1ccc(Cl)cc1)c1cnc[nH]1,103% (inactive),98.1% (inactive),106% (inactive),23.5% (inactive),82.7,106,-6.36% (inactive),-4.59% (inactive)
COc1ccc(-c2nnc(SCc3nnc(-c4ccc(Cl)cc4)o3)n2-c2ccccc2)cc1,73% (inactive),55.6% (inactive),84.3% (inactive),4.27% (inactive),80,84.3,-2.27% (inactive),15.4% (inactive)
